One data set has as its system Bacillus subtilis. Nature of the data set: Antibacterial activity against Bacillus subtilis ATCC 6633 assessed as growth inhibition after 24 hrs by plate dilution method. It is filed as functional. The following applies: ATCC 6633, 24 h. In outline:
(§1)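 MIC determined by standard plate dilution in defined medium […], plates incubated 37 °C for 24 h.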

For a further data set, the system named is Micrococcus luteus. Nature of the data set: Antibacterial activity against Sarcina lutea ATCC 9341 assessed as growth inhibition after 24 hrs by plate dilution method. It is filed as functional. The following applies: ATCC 9341, 24 h. The method in brief:
as §1

Another data set deals with Proteus vulgaris. Put plainly: Antibacterial activity against Proteus vulgaris IFO 3045 assessed as growth inhibition after 24 hrs by plate dilution method. It counts as functional. Particulars: IFO 3045, 24 h. The method in brief:
as §1

Data set [1] is described as follows: Antitumor activity against rat AH-130 cells allografted in Donryu rat assessed as inhibition of tumor growth at 90 mg/kg, ip administered daily for 7 days starting 24 hrs after tumor inoculation measured on 10th day post-tumor inoculation. It is filed as functional. Particulars: route intraperitoneal, read-out: TGI. The method in brief: (§2)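 Male Donryu rats (120 ± 5 g) inoculated s.c. in inguinal region with 5×10^6 AH-130 carcinoma or Yoshida sarcoma cells per rat; drug 90 mg/kg i.p. daily for 7 days starting 24 h later; six animals per group. Body weight and tumor weight measured on day 10 after inoculation; tumor weight compared with untreated control group to give % inhibition.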

Data set [2] deals with Rattus norvegicus. Put plainly: Toxicity in Donryu rat allografted with rat AH-130 cells assessed as body weight at 90 mg/kg, ip administered daily for 7 days starting 24 hrs after tumor inoculation measured on 10th day post-tumor inoculation (reference value: 64.1 gms). It is filed as organism-based. Details: dose 90 mg/kg, route intraperitoneal. The following applies: in vivo. In outline:
as §2

Data set [3] is described as follows: Antitumor activity against rat AH-130 cells allografted in Donryu rat assessed as tumor weight at 90 mg/kg, ip administered daily for 7 days starting 24 hrs after tumor inoculation measured on 10th day post-tumor inoculation (reference value: 4.73 +/- 1.19 gms). It is filed as functional. Particulars: route intraperitoneal. In outline:
as §2

For the next data set, the system named is Brevundimonas diminuta. Nature of the data set: Antibacterial activity against Pseudomonas diminuta IAM 1513 assessed as growth inhibition after 24 hrs by plate dilution method. It is filed as functional. The following applies: IAM 1513, 24 h. In outline:
as §1

The subject of a further data set is Staphylococcus aureus. Put plainly: Antibacterial activity against Staphylococcus aureus ATCC 6538P assessed as growth inhibition after 24 hrs by plate dilution method. It is filed as functional. In outline: as §1
In data set [4] the test system is Rattus norvegicus. Put plainly: Toxicity in Donryu rat allografted with rat Yoshida cells assessed as body weight at 90 mg/kg, ip administered daily for 7 days starting 24 hrs after tumor inoculation measured on 10th day post-tumor inoculation (reference value: 53 gms). Further details: dose 90 mg/kg, route intraperitoneal. It is filed as organism-based. Particulars: in vivo. The method in brief: as §2

Data set [5] is described as follows: Drug metabolism in mouse liver microsomes assessed as fluorouracil release by measuring antibacterial activity against Staphylococcus aureus 209P at 200 ug after 4 hrs by thin layer cup method. It is filed as ADME. In outline: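 Mouse liver microsome fraction suspended in 10 mM phosphate buffer pH 7.4 with 1.15% KCl (equivalent to 25% homogenate); 0.8 mL suspension plus 200 µg isomer in 1 mL, no NADPH, 37 °C for 4 h. Unchanged substrate removed by CHCl3 extraction; released FU in neutralized aqueous layer quantified by antibacterial activity against S. aureus 209P, thin-layer-cup method.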
(In general: Liver microsomes are a subcellular fraction often used to study metabolism.)

Data set [6] in a line: Drug metabolism in mouse liver microsomes assessed as fluorouracil release by measuring antibacterial activity against Staphylococcus aureus 209P at 200 ug after 4 hrs by thin layer cup method in presence of NADPH. It is filed as ADME. The method in brief:
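Mouse liver microsomes in 10 mM phosphate buffer pH 7.4, 1.15% KCl (25% homogenate equivalent); 0.8 mL suspension, 0.1 mL of 50 mM NADPH stock, 200 µg isomer, made to 1 mL; 37 °C, 4 h. After CHCl3 extraction of unchanged substrate, FU in neutralized aqueous phase bioassayed against S. aureus 209P by thin-layer-cup method.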

Another data set deals with Klebsiella pneumoniae. Nature of the data set: Antibacterial activity against Klebsiella pneumoniae ATCC 10031 assessed as growth inhibition after 24 hrs by plate dilution method. It counts as functional. The following applies: ATCC 10031, 24 h. In outline: as §1
The test system of a further data set is Escherichia coli. Nature of the data set: Antibacterial activity against Escherichia coli NIHJ assessed as growth inhibition after 24 hrs by plate dilution method. It is filed as functional. The method in brief: as §1
Data set [7] has as its system YOSHIDA. Nature of the data set: Antitumor activity against rat Yoshida cells allografted in Donryu rat assessed as tumor weight at 90 mg/kg, ip administered daily for 7 days starting 24 hrs after tumor inoculation measured on 10th day post-tumor inoculation (reference value: 3.65 +/- 0.60 gms). It counts as functional. The following applies: route intraperitoneal. The method in brief:
as §2

Data set [8] has as its system YOSHIDA. Put plainly: Antitumor activity against rat Yoshida cells allografted in Donryu rat assessed as inhibition of tumor growth at 90 mg/kg, ip administered daily for 7 days starting 24 hrs after tumor inoculation measured on 10th day post-tumor inoculation. It counts as functional. Particulars: route intraperitoneal, read-out: TGI. In outline: as §2
The test system of the next data set is Micrococcus flavus. Nature of the data set: Antibacterial activity against Micrococcus flavus ATCC 10240 assessed as growth inhibition after 24 hrs by plate dilution method. It counts as functional. The following applies: ATCC 10240, 24 h. In outline:
as §1

As a reminder, the MIC is the least concentration at which growth counts as inhibited.

Converted amounts (≈) assume the structure as drawn.

With `O=c1[nH]c(=O)n([C@@H]2CCCO2)cc1F`, the MIC with Bacillus subtilis was greater than 1000 µM; in the data set on Micrococcus luteus, 12 µM (≈ 2.4 µg/mL); in the data set on Proteus vulgaris, greater than 1000 µM; in the data set on Brevundimonas diminuta, greater than 1000 µM; with Staphylococcus aureus, 12 µM (≈ 2.4 µg/mL); in the data set on Klebsiella pneumoniae it was greater than 1000 µM. Moreover, the MIC in the data set with Escherichia coli was greater than 1000 µM; with Micrococcus flavus, 375 µM (≈ 75.1 µg/mL). The inhibition in vivo at 90 mg/kg in data set [1] was determined as 71.9%; with YOSHIDA [8], 40.6%. Further, the Activity in the data set with Rattus norvegicus [2] was 33 g; in [3], 1.33 g; in the data set with Rattus norvegicus [4], 39.3 g; with YOSHIDA [7], 2.17 g. The Drug metabolism in data set [5] turned out to be 0.72 µg/mL; in [6], 13.16 µg/mL.
Regarding `O=c1[nH]cc(F)c(=O)[nH]1` [FLUOROURACIL], the minimal inhibitory concentration (MIC) in the data set with Bacillus subtilis is 4.62 µM (≈ 0.601 µg/mL); with Micrococcus luteus, 0.0723 µM (≈ 0.0094 µg/mL); with Proteus vulgaris, 18.5 µM (≈ 2.41 µg/mL); in the data set with Brevundimonas diminuta, greater than 1000 µM; with Staphylococcus aureus, 0.0723 µM (≈ 0.0094 µg/mL); in the data set with Klebsiella pneumoniae, 601 µM (≈ 78.2 µg/mL). Moreover, the MIC in the data set with Escherichia coli was determined as 18.6 µM (≈ 2.42 µg/mL); in the data set with Micrococcus flavus it was 0.00425 µM (≈ 0.000553 µg/mL).
Take `O=c1[nH]c(=O)n([C@H]2CCCO2)cc1F`: the MIC in the data set on Bacillus subtilis was 780 µM (≈ 156 µg/mL); with Micrococcus luteus, 6 µM (≈ 1.2 µg/mL); in the data set on Proteus vulgaris, greater than 1000 µM; in the data set with Brevundimonas diminuta, greater than 1000 µM; in the data set on Staphylococcus aureus, 12 µM (≈ 2.4 µg/mL); in the data set on Klebsiella pneumoniae, greater than 1000 µM. The MIC is greater than 1000 µM in the data set with Escherichia coli and 750 µM (≈ 150 µg/mL) in the data set on Micrococcus flavus. Further, the inhibition in vivo at 90 mg/kg in data set [1] was 61.5%; in the data set with YOSHIDA [8] it was 33.7%. The Activity with Rattus norvegicus [2] is on record as 40.2 g; in data set [3], 1.82 g; with Rattus norvegicus [4] it was 42 g; in the data set on YOSHIDA [7] it was 2.42 g. In addition, the Drug metabolism worked out at 0.51 µg/mL in data set [5] and 10.32 µg/mL in [6].
Regarding `O=c1[nH]c(=O)n(C2CCCO2)cc1F` (racemic) [TEGAFUR], the MIC in the data set on Bacillus subtilis is 780 µM (≈ 156 µg/mL); in the data set with Micrococcus luteus it was 12 µM (≈ 2.4 µg/mL); in the data set on Proteus vulgaris, greater than 1000 µM; with Brevundimonas diminuta it was greater than 1000 µM; with Staphylococcus aureus, 12 µM (≈ 2.4 µg/mL); in the data set with Klebsiella pneumoniae, greater than 1000 µM. Moreover, the MIC is greater than 1000 µM in the data set on Escherichia coli and 750 µM (≈ 150 µg/mL) in the data set on Micrococcus flavus. The inhibition in vivo at 90 mg/kg came out at 51.4% in [1] and 38.9% in the data set on YOSHIDA [8]. Further, the Activity with Rattus norvegicus [2] was 33 g; in data set [3], 2.3 g; in the data set with Rattus norvegicus [4] it was 33.2 g; with YOSHIDA [7], 2.23 g.

The values are drawn from ChEMBL document CHEMBL3271939, “Studies of antitumor agents. 1. Resolution of racemic 1-(tetrahydro-2-furanyl)-k-fluorouracil into the R and S isomers and examination of the biological activities of the isomers” (J Med Chem, 1977).
